Like-named read-outs stand apart in the source and are kept apart here. Marks after values point to notes of the source that are not given here. A value given as a limit tells only on which side of the number the result lay.

A short description of data set [1]: Photophysical measurements. Type of data set: physicochemical. Particulars: for Qy(0,0) absorption fwhm / Qy(0,0) absorption λ / Qy(0,0) fluorescence fwhm / Qy(0,0) fluorescence λ: aerated methanol; for Θ f (fluorescence quantum yield) / τS (lifetime of the lowest singlet excited state): Ar-purged methanol; for τS (lifetime of the lowest singlet excited state): fluorescence detection; for Φisc (triplet-excited-state quantum yield, measured directly): Ar-purged solutions; for kic (rate constant for internal conversion of the lowest singlet excited state to the ground state): printed as (x ns)^−1, from Φisc, Φf and τS.

In data set [2] the test system is HeLa human cervical cancer cells. Put plainly: In vitro PDT toxicity on HeLa cells after illumination. The class given is cell-based. Particulars: for LD50: 24 h; for phototoxicity per unit uptake (in words) / incubation period needed to exert PDT toxicity (time-course) / LD50 (least active compounds): HeLa; for phototoxicity per unit uptake (in words): normalized to the same uptake level; for incubation period needed to exert PDT toxicity (time-course): 0.5 μM, various incubation times, 10 J/cm^2 of 732 nm light; for LD50 (least active compounds): 10 J/cm^2 of 732 nm laser.

In data set [3] the test system is HeLa cells. The data set is described as follows: Cellular uptake into HeLa cells. The class given is cell-based, human. Particulars: 24 h, highest concentration (20.5 μM). In a few lines:
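HeLa cells in RPMI with 10% heat-inactivated FBS, seeded at 5000/well and grown 24 h, then exposed 24 h to test compound diluted in complete medium. Cells rinsed with warm PBS, lysed in SOLVABLE 2 h at 37 °C. Lysate fluorescence read at ex 402/em 730 nm against per-compound calibration curves in SOLVABLE. Protein by BCA with BSA standards. Expressed as nmol per mg protein; three experiments.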

Data set [4] concerns HeLa cells. The class given is cell-based, human. Particulars: 1 μM bacteriochlorin, 24 h. In a few lines:
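HeLa cells in 35 mm dishes, attached overnight, then given 1 μM test compound in complete medium for 24 h. After a PBS wash, 5 μg/mL LysoTracker green DND-26, MitoTracker green FM or ER-Tracker green was added for 30 min at 37 °C. Cells were washed again and imaged 5–10 min later by confocal microscopy: 488 nm argon excitation, probe emission 515 ± 10 nm, compound emission >580 nm, 63× water lens. Red/green overlays scored for overlap.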

The test system of data set [5] is HeLa human cervical cancer cells. The data set is described as follows: Dark toxicity on HeLa cells. Particulars: no light, at 10 μM.
For data set [6] the test system is unchanged. Particulars: 24 h, 10 μM.
For data set [7] the following is noted: cited from earlier work.
The mark [8] stands for this setting: Ar-purged 2-methyltetrahydrofuran.
Setting [9] is: freeze–pump–thaw degassed methanol.

Consider `CC1(C)Cc2cc3ccc(cc4nc(cc5ccc(cc1n2)[nH]5)CC4(C)C)[nH]3` [8,8,18,18-tetramethylbacteriochlorin, reference compound], for which the “Φf of fluorescence standard” value in data set [1] (Ar-purged toluene, Soret and Qx excitation) is 0.125.

Compound `COCCOCCOCCOCCNCc1cc(CNCCOCCOCCOCCOC)cc(-c2c3nc(cc4[nH]c(cc4-c4ccc(C)cc4)c(OC)c4nc(cc5[nH]c2cc5-c2ccc(C)cc2)C(C)(C)C4)C(C)(C)C3)c1` [Compound 1] gave an LD50 in data set [2] of 500 nM. The “uptake level (in words)” value with HeLa cells [3] is “Low to intermediate uptake”. In data set [1], the “Qy(0,0) absorption fwhm” value is reported as 21 nm and the “Qy(0,0) absorption λ” value amounted to 732 nm.

As for `CC1(C)Cc2cc3[nH]c(cc4nc(cc5[nH]c(cc1n2)cc5-c1cc(OCCO)cc(OCCO)c1)CC4(C)C)cc3-c1cc(OCCO)cc(OCCO)c1` [Compound 3], the “phototoxicity per unit uptake (in words)” value in data set [2] was “high values”. For the same compound, the “τT (lifetime of the lowest triplet excited state)” value in data set [1] (setting [8]) is reported as 159 μs. For the same compound, in data set [1], the “Θ f (fluorescence quantum yield)” value is 0.15, the “τS (lifetime of the lowest singlet excited state)” value turned out to be 3.0 ns, the “Qy(0,0) absorption fwhm” value was determined as 19 nm and the “Qy(0,0) absorption λ” value is on record as 732 nm. Further, in data set [1], the “Qy(0,0) fluorescence fwhm” value worked out at 24 nm and the “Qy(0,0) fluorescence λ” value is recorded as 738 nm.

With `CC1(C)Cc2cc3[nH]c(cc4nc(cc5[nH]c(cc1n2)cc5-c1cc(O)cc(O)c1)CC4(C)C)cc3-c1cc(O)cc(O)c1` [Compound 4], in data set [2], the “incubation period needed to exert PDT toxicity (time-course)” value is on record as “most rapid toxicity” and the “phototoxicity per unit uptake (in words)” value was “high values”. In the data set with HeLa cells [4], the “overlap with endoplasmic reticulum probe (ER-Tracker)” value (from here on “overlap”) was “high degree of localization”. The “τT (lifetime of the lowest triplet excited state)” value in data set [1] (setting [8]) is listed as 190 μs. In data set [1], the “Θ f (fluorescence quantum yield)” value was 0.12; the “τS (lifetime of the lowest singlet excited state)” value is on record as 3.7 ns; the “Φisc (triplet-excited-state quantum yield, measured directly)” value stood at 0.41; the “Qy(0,0) absorption fwhm” value was 21 nm. In data set [1], the “Qy(0,0) absorption λ” value turned out to be 732 nm, the “Qy(0,0) fluorescence fwhm” value was determined as 26 nm, the “Qy(0,0) fluorescence λ” value worked out at 737 nm and the “kic (rate constant for internal conversion of the lowest singlet excited state to the ground state)” value is 7.7 (ns)^−1.

For the compound `CC1(C)Cc2cc3[nH]c(cc4nc(cc5[nH]c(cc1n2)cc5C#CC[N+](C)(C)C)CC4(C)C)cc3C#CC[N+](C)(C)C.[Cl-].[Cl-]` [Compound 5], in data set [2], the “LD50 (least active compounds)” value was above 1 µM and the “phototoxicity per unit uptake (in words)” value is recorded as “much lower values”. In addition, the “uptake level (in words)” value with HeLa cells [3] is “Intermediate uptake levels”. The dark toxicity level in data set [5] was around 50%. Further, in data set [1], the “Θ f (fluorescence quantum yield)” value came out at 0.11, the “τS (lifetime of the lowest singlet excited state)” value was determined as 3.8 ns, the “Qy(0,0) absorption fwhm” value is 16 nm and the “Qy(0,0) absorption λ” value was 749 nm. In data set [1], the “Qy(0,0) fluorescence fwhm” value was found to be 22 nm and the “Qy(0,0) fluorescence λ” value is 754 nm. The “τT (lifetime of the lowest triplet excited state)” value in data set [1] (setting [9]) is 104 ^k μs.

For `CC1(C)Cc2cc3[nH]c(cc4nc(cc5[nH]c(cc1n2)cc5CN(CCO)CCO)CC4(C)C)cc3CN(CCO)CCO` [Compound 6], the “phototoxicity per unit uptake (in words)” value in data set [2] is on record as “high values”. In the data set on HeLa cells [4], the “overlap” value is reported as “good overlap”. Moreover, the “uptake level (in words)” value in the data set with HeLa cells [3] is “Intermediate uptake levels”. The dark toxicity level in data set [6] is given as around 50%. Besides, the “τT (lifetime of the lowest triplet excited state)” value in data set [1] (setting [8]) stood at 190 μs. For the same compound, in data set [1], the “Θ f (fluorescence quantum yield)” value worked out at 0.095, the “τS (lifetime of the lowest singlet excited state)” value came to 3.8 ns, the “Qy(0,0) absorption fwhm” value is 18 nm and the “Qy(0,0) absorption λ” value stood at 718 nm. For the same compound, in data set [1], the “Qy(0,0) fluorescence fwhm” value is on record as 23 nm and the “Qy(0,0) fluorescence λ” value is listed as 724 nm.

Take `CC1(C)Cc2cc3[nH]c(cc4nc(cc5[nH]c(cc1n2)cc5C(=O)O)CC4(C)C)cc3C(=O)O` [Compound 7]: in data set [2], the LD50 is recorded as 4000 nM and the “LD50 (least active compounds)” value is above 1 µM. The “uptake level (in words)” value with HeLa cells [3] is “lowest uptake”. Further, in data set [1] (setting [8]), the “τT (lifetime of the lowest triplet excited state)” value is listed as 70 μs. Besides, in data set [1], the “Θ f (fluorescence quantum yield)” value is reported as 0.077, the “τS (lifetime of the lowest singlet excited state)” value is listed as 3.7 ns, the “Qy(0,0) absorption fwhm” value turned out to be 26 nm and the “Qy(0,0) absorption λ” value is recorded as 734 nm. Moreover, in data set [1], the “Qy(0,0) fluorescence fwhm” value was 19 nm and the “Qy(0,0) fluorescence λ” value is 742 nm.

On to `CC1(C)Cc2cc3[nH]c(cc4nc(cc5[nH]c(cc1n2)cc5C(=O)NCCN)CC4(C)C)cc3C(=O)NCCN` [Compound 8], for which, in data set [2], the LD50 is 3000 nM, the “incubation period needed to exert PDT toxicity (time-course)” value was “longest incubation times”, the “LD50 (least active compounds)” value is above 1 µM and the “phototoxicity per unit uptake (in words)” value was “much lower values”. The “overlap” value with HeLa cells [4] is “hardly any overlap”. The “uptake level (in words)” value in the data set on HeLa cells [3] is listed as “Intermediate uptake levels”. Also, in data set [1], the “Θ f (fluorescence quantum yield)” value was 0.13, the “τS (lifetime of the lowest singlet excited state)” value stood at 4.0 ns, the “Qy(0,0) absorption fwhm” value was 23 nm and the “Qy(0,0) absorption λ” value is reported as 742 nm. Further, in data set [1], the “Qy(0,0) fluorescence fwhm” value came to 25 nm and the “Qy(0,0) fluorescence λ” value was 750 nm. Besides, the “τT (lifetime of the lowest triplet excited state)” value in data set [1] (setting [9]) was 77 ^k μs.

Consider `CC1(C)Cc2cc3[nH]c(cc4nc(cc5[nH]c(cc1n2)cc5C(=O)N(CCN)CCN)CC4(C)C)cc3C(=O)N(CCN)CCN` [Compound 9], for which, in data set [2], the LD50 is on record as 800 nM and the “phototoxicity per unit uptake (in words)” value is listed as “much lower values”. Also, the “uptake level (in words)” value in the data set with HeLa cells [3] was “low uptake”. In data set [1], the “Θ f (fluorescence quantum yield)” value is 0.12; the “τS (lifetime of the lowest singlet excited state)” value turned out to be 3.5 ns; the “Φisc (triplet-excited-state quantum yield, measured directly)” value came to 0.57; the “Qy(0,0) absorption fwhm” value was determined as 19 nm. For the same compound, in data set [1], the “Qy(0,0) absorption λ” value was found to be 729 nm, the “Qy(0,0) fluorescence fwhm” value amounted to 24 nm, the “Qy(0,0) fluorescence λ” value amounted to 735 nm and the “kic (rate constant for internal conversion of the lowest singlet excited state to the ground state)” value was 11.4 (ns)^−1. Moreover, the “τT (lifetime of the lowest triplet excited state)” value in data set [1] (freeze–pump–thaw degassed ethanol) is listed as 54 ^l μs.

`CC1(C)Cc2cc3[nH]c(cc4nc(cc5[nH]c(cc1n2)cc5C(=O)N1CC[N+](C)(C)CC1)CC4(C)C)cc3C(=O)N1CC[N+](C)(C)CC1.[Cl-].[Cl-]` [Compound 10]: the “phototoxicity per unit uptake (in words)” value in data set [2] was “much lower values”. In addition, in the data set on HeLa cells [3], the “uptake level (in words)” value is “low uptake”. Moreover, in data set [1], the “Θ f (fluorescence quantum yield)” value is 0.12, the “τS (lifetime of the lowest singlet excited state)” value was 3.8 ns, the “Qy(0,0) absorption fwhm” value is on record as 21 nm and the “Qy(0,0) absorption λ” value was 731 nm. In data set [1], the “Qy(0,0) fluorescence fwhm” value is reported as 28 nm and the “Qy(0,0) fluorescence λ” value stood at 740 nm. Further, the “τT (lifetime of the lowest triplet excited state)” value in data set [1] (setting [9]) is on record as 100 ^k μs.

As for `CC1(C)Cc2cc3[nH]c(cc4nc(cc5[nH]c(cc1n2)cc5C(=O)/C=C/c1cc(O)cc(O)c1)CC4(C)C)cc3C(=O)/C=C/c1cc(O)cc(O)c1` [Compound 11], in data set [2], the LD50 stood at 200 nM. The “uptake level (in words)” value with HeLa cells [3] is given as “low uptake”. Moreover, in data set [1] (setting [8]), the “τT (lifetime of the lowest triplet excited state)” value amounted to 78 μs. In addition, in data set [1], the “Θ f (fluorescence quantum yield)” value stood at 0.021, the “τS (lifetime of the lowest singlet excited state)” value is reported as 3.4 ns, the “Qy(0,0) absorption fwhm” value is 35 nm and the “Qy(0,0) absorption λ” value amounted to 781 nm. In data set [1], the “Qy(0,0) fluorescence fwhm” value is 40 nm and the “Qy(0,0) fluorescence λ” value is recorded as 800 nm.

With `COCCN(CCOC)C(=O)c1cc2cc3nc(cc4[nH]c(cc5nc(cc1[nH]2)CC5(C)C)cc4C(=O)N(CCOC)CCOC)CC3(C)C` [Compound 12], the “phototoxicity per unit uptake (in words)” value in data set [2] is given as “high values”. The “uptake level (in words)” value in the data set on HeLa cells [3] was “highest uptake”. Further, in data set [1] (setting [8]), the “τT (lifetime of the lowest triplet excited state)” value came to 105 μs. In data set [1], the “Θ f (fluorescence quantum yield)” value is 0.10, the “τS (lifetime of the lowest singlet excited state)” value was determined as 3.3 ns, the “Qy(0,0) absorption fwhm” value is 20 nm and the “Qy(0,0) absorption λ” value is reported as 727 nm. Moreover, in data set [1], the “Qy(0,0) fluorescence fwhm” value was 27 nm and the “Qy(0,0) fluorescence λ” value is recorded as 733 nm.

Take `CC[C@H]1c2cc3[nH]c4c(c3C)C(=O)[C@H](C(=O)OC)c4c3nc(cc4[nH]c(cc(n2)[C@@H]1C)c(C(C)=O)c4C)[C@@H](C)[C@@H]3CCC(=O)OC/C=C(\C)CCC[C@H](C)CCC[C@H](C)CCCC(C)C` [bacteriopheophytin a]: in data set [7], the “yield of the lowest triplet excited state” value was 0.54.

In the case of `C1=Cc2nc1c(-c1ccccc1)c1nc(c(-c3ccccc3)c3ccc([nH]3)c(-c3ccccc3)c3ccc([nH]3)c2-c2ccccc2)C=C1` [free base tetraphenylporphyrin, tetraphenylporphyrin], the “Φf of fluorescence standard” value in data set [7] (in toluene ref 33) is listed as 0.090.

The values are drawn from article PMC2933425 (Journal of medicinal chemistry, 2010).
